In ChEMBL document CHEMBL1133445, “Nonpeptide alpha(v)beta(3) antagonists. 1. Transformation of a potent, integrin-selective alpha(IIb)beta(3) antagonist into a potent alpha(v)beta(3) antagonist” (J Med Chem, 2000):

What was measured:
Homo sapiens = species: Homo sapiens; assay: In vitro inhibition of the rate of ADP-stimulated human gel-filtered platelet aggregation (PLAGGIN); format: functional
Procedure, shortened: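 Gel-filtered human platelets at 2×10^8/mL with 0.1 mg/mL human fibrinogen and 1 mM CaCl2. Light-transmittance aggregometry at 37 °C, with aggregation started by 10 μM ADP in the presence of test compound or vehicle.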

Integrin alpha-V/beta-3 [1] = target: T1, Integrin alpha-V/beta-3 (Homo sapiens, UniProt P05106+P06756); assay: Displacement of [125I]nonpeptide ligand (compound 7) from purified human recombinant alphaV-beta3; format: protein-complex assay
Procedure, shortened: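 αvβ3 purified from 293 cells overexpressing human recombinant receptor, captured on wheatgerm agglutinin scintillation proximity beads. Incubated with ~40 pM final 125I-labeled nonpeptide ligand in HEPES pH 7.5 binding buffer with Ca2+/Mg2+, overnight at 4 °C with rocking. Nonspecific binding with 1 μM final cold ligand. Counted by scintillation; IC50 derived. Error given as SD.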

Integrin alpha-V/beta-3 [2] = target: T1, Integrin alpha-V/beta-3; assay: Displacement of [125I]echistatin from human recombinant alpha-v beta-3 receptor; format: protein-complex assay
Procedure, shortened: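 Cell extracts of HEK 293 stably transfected with human αvβ3 (~10 × 10^6 receptors/cell) incubated with 30 pM 125I-echistatin in Tris-HCl pH 7.8 buffer with NaCl, Ca/Mg and 0.1% BSA. Nonspecific binding with 1 μM unlabeled echistatin. Bound ligand separated by filtration on poly(ethylenimine)-soaked filters and gamma-counted. Error given as SD.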

Rattus norvegicus [3] = species: Rattus norvegicus; assay: In vitro inhibition of rat osteoclast-mediated bone resorption (BONE RES)
Integrin alpha-V/beta-3 [4] = target: T1, Integrin alpha-V/beta-3; assay: Dissociation constant of radiolabeled compound binding to alpha-v-beta-3; format: protein-complex assay
Rattus norvegicus [5] = assay: Inhibition of the increase of serum calcium levels in a dose-dependent fashion after subcutaneous infusion for 6 hr to TPTX rats at doses 0.20, 0.67, and 2 mg/kg/h; format: organism-based; parameters: route subcutaneous
Procedure, shortened: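 Rats thyroparathyroidectomized and kept on a low-calcium diet; those with serum Ca < 8 mg/dL used. On day 3, anesthetized rats got subcutaneous infusion of vehicle or compound. Bovine PTH(1–34) at 0.03 nmol/h by osmotic minipump started 30 min later. Serum calcium measured at baseline and at the 4–6 h endpoint. Plasma drug levels measured by the echistatin binding bioassay.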

[6] = Half-life following a 1 mg/kg iv bolus dose to male rats (n=4); format: ADME, organism-based; parameters: dose 1 mg/kg, route intravenous; details: rat, in vivo

T1 sequence (P05106 27-788 limits assumed): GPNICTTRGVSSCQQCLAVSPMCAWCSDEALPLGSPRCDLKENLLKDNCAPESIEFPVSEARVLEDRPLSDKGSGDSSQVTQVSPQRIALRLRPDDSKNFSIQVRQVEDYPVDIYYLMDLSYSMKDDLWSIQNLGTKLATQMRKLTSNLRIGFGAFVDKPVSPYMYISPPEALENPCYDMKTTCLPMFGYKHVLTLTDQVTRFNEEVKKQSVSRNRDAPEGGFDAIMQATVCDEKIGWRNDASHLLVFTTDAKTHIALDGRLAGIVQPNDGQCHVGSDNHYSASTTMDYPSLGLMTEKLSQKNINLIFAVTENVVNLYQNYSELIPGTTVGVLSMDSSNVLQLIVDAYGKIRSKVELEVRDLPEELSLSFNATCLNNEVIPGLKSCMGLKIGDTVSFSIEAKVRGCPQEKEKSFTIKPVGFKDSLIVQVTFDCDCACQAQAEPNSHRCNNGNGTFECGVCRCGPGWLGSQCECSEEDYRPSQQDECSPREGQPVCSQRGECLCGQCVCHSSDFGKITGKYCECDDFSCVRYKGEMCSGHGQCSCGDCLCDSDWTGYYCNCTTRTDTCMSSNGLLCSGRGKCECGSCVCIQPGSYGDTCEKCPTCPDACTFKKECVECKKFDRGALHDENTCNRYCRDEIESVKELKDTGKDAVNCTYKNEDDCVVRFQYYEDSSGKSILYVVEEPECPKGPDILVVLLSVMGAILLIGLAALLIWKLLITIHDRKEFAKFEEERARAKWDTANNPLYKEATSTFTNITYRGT
T1 sequence (P06756 31-889 limits assumed): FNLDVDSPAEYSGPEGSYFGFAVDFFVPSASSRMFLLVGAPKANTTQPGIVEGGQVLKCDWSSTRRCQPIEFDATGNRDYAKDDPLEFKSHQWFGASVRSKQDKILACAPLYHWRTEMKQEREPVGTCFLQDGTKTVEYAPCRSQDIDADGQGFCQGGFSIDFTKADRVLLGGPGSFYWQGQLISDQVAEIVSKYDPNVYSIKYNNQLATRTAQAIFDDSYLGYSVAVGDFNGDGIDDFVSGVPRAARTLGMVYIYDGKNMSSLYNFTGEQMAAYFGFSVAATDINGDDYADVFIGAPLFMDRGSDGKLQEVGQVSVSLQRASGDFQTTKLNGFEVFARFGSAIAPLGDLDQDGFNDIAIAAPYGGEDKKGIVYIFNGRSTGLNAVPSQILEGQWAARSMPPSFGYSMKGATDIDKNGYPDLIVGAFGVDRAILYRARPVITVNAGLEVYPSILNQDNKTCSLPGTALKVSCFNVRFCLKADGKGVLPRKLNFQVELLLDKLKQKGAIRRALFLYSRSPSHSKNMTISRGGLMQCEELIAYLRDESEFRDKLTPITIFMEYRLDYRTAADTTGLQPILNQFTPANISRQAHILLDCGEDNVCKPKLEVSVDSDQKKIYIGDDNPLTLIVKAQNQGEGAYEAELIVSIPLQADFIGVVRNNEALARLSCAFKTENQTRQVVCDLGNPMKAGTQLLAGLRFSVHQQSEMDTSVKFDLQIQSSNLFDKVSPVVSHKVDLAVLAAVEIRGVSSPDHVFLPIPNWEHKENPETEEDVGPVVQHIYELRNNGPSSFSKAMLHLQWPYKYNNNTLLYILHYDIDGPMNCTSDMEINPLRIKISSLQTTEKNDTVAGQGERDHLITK
T1 sequence (P06756 891-1048 limits assumed): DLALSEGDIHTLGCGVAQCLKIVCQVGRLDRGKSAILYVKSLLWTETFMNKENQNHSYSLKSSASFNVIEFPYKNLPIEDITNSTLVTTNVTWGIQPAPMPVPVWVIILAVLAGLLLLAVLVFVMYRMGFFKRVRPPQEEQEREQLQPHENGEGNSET

Row | IC50 (Homo sapiens) [nM] | IC50 (Integrin alpha-V/beta-3 [1]) [nM] | IC50 (Integrin alpha-V/beta-3 [2]) [nM] | IC50 (Rattus norvegicus [3]) [nM] | Kd (Integrin alpha-V/beta-3 [4]) [nM] | IC50 (Rattus norvegicus [5]) [nM] | half-life [6] [min] | SMILES
1 | 140 | 0.44 | 0.4 | 8 | – | – | – | Nc1cccc(CCc2ccc(C(=O)NC[C@H](NS(=O)(=O)c3ccccc3)C(=O)O)cc2)n1
2 | 10 | > 1000 | > 1000 | – | – | – | – | O=C(NC[C@H](NS(=O)(=O)c1ccccc1)C(=O)O)c1ccc(OCCC2CCNCC2)cc1
3 | 17 | 10.7 | 1.8 | 300 | – | – | – | N=C(N)NCCOc1ccc(C(=O)NC[C@H](NS(=O)(=O)c2ccccc2)C(=O)O)cc1
4 | 1600 | 0.08 | 0.1 | – | 0.06 | – | – | Nc1cccc(CCc2ccc(C(=O)NC[C@H](NS(=O)(=O)c3ccc(I)cc3)C(=O)O)cc2)n1
5 | 44 | 0.93 | 0.7 | 46 | – | – | – | O=C(NC[C@H](NS(=O)(=O)c1ccccc1)C(=O)O)c1ccc(OCCNC2=NCCCN2)cc1
6 | 260 | 0.07 | 0.3 | 3 | – | 200 | < 30 | O=C(NC[C@H](NS(=O)(=O)c1ccccc1)C(=O)O)c1ccc(CCc2ccc3c(n2)NCCC3)cc1
